From ChEMBL document CHEMBL2417504, “A fundamental relationship between hydrophobic properties and biological activity for the duocarmycin class of DNA-alkylating antitumor drugs: hydrophobic-binding-driven bonding” (J Med Chem, 2013) come the findings set out here.

The nature of series [1]: Solubility of the compound in water after 40 hrs. It counts as physicochemical. Particulars: for solubility: buffer, 40 h; for solubility at 40 h: water.
Series [2] can be described thus: Induction of w794 DNA alkylation (unknown origin) after 2 hrs by densitometric analysis relative to duocarmycin SA. An outline of the steps:
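Loss of full-length labeled DNA quantified by densitometry of remaining non-alkylated DNA. Relative alkylation efficiency corrected for the 10-fold differences in compound concentrations used.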

In another series the test system is L1210. The series can be described thus: Cytotoxicity against mouse L1210 cells after 72 hrs by phosphatase assay. The series is classed as functional, cell-based. Particulars: L1210, 72 h. A digest of the protocol: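 L1210 mouse lymphocytic leukemia cells seeded at 30,000 cells/mL in DMEM + 10% FBS, 100 μL/well, 24 h at 37 °C, 5% CO2; DMSO serial 10-fold dilutions added, six concentrations over 0–100 nM or 0–1000 nM, duplicate, 72 h.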

A short description of series [3]: Displacement of ethidium bromide from hairpin 5'AAAAA duplex DNA sequence (unknown origin) at 2 equivalent compound dose after 5 mins by FID assay.
A short description of series [4]: Displacement of ethidium bromide from hairpin 5'AAAAA duplex DNA sequence (unknown origin) at 10 equivalent compound dose after 5 mins by FID assay.

In brackets after ≈: the same amount, converted by molar mass. A value given as a limit tells only on which side of the number the result lay.

For orientation: solubility means how much of the substance goes into solution per volume. Read a low solubility as a poorly soluble substance. A word on the IC50: it is the concentration needed to halve the response being measured. Read a high IC50 as weaker potency. Molecule `COCCOCCOCCOc1cc2cc(C(=O)N3C[C@@H](CCl)c4c3cc(O)c3[nH]c(C(=O)OC)cc43)[nH]c2c(OCCOCCOCCOC)c1OCCOCCOCCOC` had a solubility in series [1] of 80000 µg/mL (≈ 87900 µM). The fold change (FC) in series [2] stood at 0.009. In the series on L1210, half-maximal inhibition (IC50) was put at 3.5 nM.

Broadly, the inhibition is the change of the read-out against control, counted positive when it falls. The molecule `COCCOc1cc2cc(C(=O)N3C[C@@H](CCl)c4c3cc(O)c3[nH]c(C(=O)OC)cc43)[nH]c2c(OCCOC)c1OCCOC` had a solubility at 40 h in series [1] of 740 µg/mL (≈ 1150 µM). The fold change (FC) in series [2] was found to be 0.9. Besides, the inhibition in series [3] is 10%; in series [4], 50%. The same molecule yielded an IC50 with L1210 of 0.037 nM.

In the case of `COCCOCCOc1cc2cc(C(=O)N3C[C@@H](CCl)c4c3cc(O)c3[nH]c(C(=O)OC)cc43)[nH]c2c(OCCOCCOC)c1OCCOCCOC`, the concentration in solution in series [1] (solubility at 40 h) was 2000 µg/mL (≈ 2570 µM). Also, the fold change (FC) in series [2] was found to be 0.08. Besides, the inhibition turned out to be 0% in series [3] and 27% in series [4]. In the series with L1210, this molecule gave an IC50 of 0.26 nM.

`COCCOCCOc1c(OC)cc2cc(C(=O)N3C[C@@H](CCl)c4c3cc(O)c3[nH]c(C(=O)OC)cc43)[nH]c2c1OC` gave an IC50 in the series with L1210 of 0.035 nM.

`COCCOCCOCCOCCOc1c(OC)cc2cc(C(=O)N3C[C@@H](CCl)c4c3cc(O)c3[nH]c(C(=O)OC)cc43)[nH]c2c1OC` came in with an IC50 in the series with L1210 of 0.11 nM.

`COC(=O)c1cc2c3c(cc(O)c2[nH]1)N(C(=O)c1cc2cc(OC)c(OC)c(OC)c2[nH]1)C[C@H]3CCl` displayed a solubility at 40 h in series [1] of 460 µg/mL (≈ 895 µM). In series [2], the fold change (FC) was determined as 1. Moreover, the inhibition in series [3] worked out at 53%; in series [4], 97%. The IC50 in the series on L1210 worked out at 0.008 nM.

In turn, `COCCOCCOCCOCCOCCOc1cc2cc(C(=O)N3C[C@@H](CCl)c4c3cc(O)c3[nH]c(C(=O)OC)cc43)[nH]c2c(OCCOCCOCCOCCOCCOC)c1OCCOCCOCCOCCOCCOC` returned a solubility in series [1] greater than 12000 µg/mL. For the same molecule, the fold change (FC) in series [2] turned out to be 0.0002. In the series on L1210, half-maximal inhibition (IC50) required 370 nM.

With `COCCOCCOCCOCCOCCOc1c(OC)cc2cc(C(=O)N3C[C@@H](CCl)c4c3cc(O)c3[nH]c(C(=O)OC)cc43)[nH]c2c1OC`, the IC50 with L1210 is 0.25 nM.

`COCCOCCOCCOCCOc1cc2cc(C(=O)N3C[C@@H](CCl)c4c3cc(O)c3[nH]c(C(=O)OC)cc43)[nH]c2c(OCCOCCOCCOCCOC)c1OCCOCCOCCOCCOC` returned a solubility in series [1] greater than 19000 µg/mL. The fold change (FC) in series [2] came out at 0.001. The molecule also registered an IC50 in the series on L1210 of 35 nM.

As to `COCCOc1c(OC)cc2cc(C(=O)N3C[C@@H](CCl)c4c3cc(O)c3[nH]c(C(=O)OC)cc43)[nH]c2c1OC`, the midpoint of inhibition in the series on L1210, the IC50, lay at 0.018 nM.

The molecule `COCCOCCOCCOc1c(OC)cc2cc(C(=O)N3C[C@@H](CCl)c4c3cc(O)c3[nH]c(C(=O)OC)cc43)[nH]c2c1OC` showed an IC50 in the series with L1210 of 0.07 nM. This IC50 lies about 3.9-fold higher than the previous one.
